Legend:
[1] = Ratio of drug level in brain to plasma in Sprague-Dawley rat at 5 mg/kg, iv; type: ADME, organism-based; design: dose 5 mg/kg, route intravenous
Method in brief: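 Male Sprague-Dawley rats received a single iv dose of 5 mg/kg as a solution in DMSO (n = 3). Plasma and nonperfused whole brain were collected 30 min after dosing. Total compound concentration was measured by HPLC and expressed as a brain-to-plasma ratio.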

[2] = target: T1, Transient receptor potential cation channel subfamily V member 1 (Rattus norvegicus, UniProt O35433); test: Antagonist activity at rat TRPV1 expressed in CHO cells assessed as inhibition of capsaicin-induced calcium influx; type: functional, cell-based
T1 sequence (O35433 whole entry): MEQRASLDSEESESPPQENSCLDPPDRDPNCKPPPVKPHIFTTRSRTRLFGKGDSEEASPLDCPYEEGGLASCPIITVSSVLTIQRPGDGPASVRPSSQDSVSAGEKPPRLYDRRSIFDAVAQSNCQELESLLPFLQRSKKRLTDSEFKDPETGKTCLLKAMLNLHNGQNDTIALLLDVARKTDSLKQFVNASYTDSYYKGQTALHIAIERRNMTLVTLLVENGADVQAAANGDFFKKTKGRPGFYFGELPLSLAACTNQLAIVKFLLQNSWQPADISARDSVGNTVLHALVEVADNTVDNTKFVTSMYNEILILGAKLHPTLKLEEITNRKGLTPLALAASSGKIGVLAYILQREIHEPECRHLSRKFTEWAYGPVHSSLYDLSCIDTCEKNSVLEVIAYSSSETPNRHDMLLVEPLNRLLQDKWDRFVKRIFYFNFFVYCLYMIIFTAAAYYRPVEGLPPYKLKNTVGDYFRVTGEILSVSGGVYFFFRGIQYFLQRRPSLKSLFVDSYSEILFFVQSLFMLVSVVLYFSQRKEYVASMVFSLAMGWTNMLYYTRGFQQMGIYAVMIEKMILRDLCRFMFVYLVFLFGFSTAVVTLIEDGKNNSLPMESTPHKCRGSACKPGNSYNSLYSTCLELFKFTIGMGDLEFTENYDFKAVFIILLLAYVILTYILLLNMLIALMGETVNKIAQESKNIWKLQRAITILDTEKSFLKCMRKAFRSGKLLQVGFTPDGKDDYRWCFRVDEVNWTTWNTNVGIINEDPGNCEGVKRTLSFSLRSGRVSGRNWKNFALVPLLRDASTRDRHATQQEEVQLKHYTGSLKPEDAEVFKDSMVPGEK
Method in brief: (§1)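 CHO cells stably expressing rat TRPV1. Uptake of 45Ca2+ was triggered by capsaicin (500 nM) or by acid (pH 5), and test compounds were run over a concentration range. IC50 values are the mean ± SEM of at least two experiments, with triplicate wells at each concentration.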

[3] = target: T1, Transient receptor potential cation channel subfamily V member 1; test: Antagonist activity at rat TRPV1 expressed in CHO cells assessed as inhibition of pH 5 acid-induced calcium influx; type: functional, cell-based; method in brief: as §1
Rattus norvegicus [4] = test: Inhibition of capsaicin-induced flinching in Sprague-Dawley rat at 10 mg/kg, po administered 1 hr before capsaicin challenge; type: functional
Method in brief: (§2)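 Rats received the test compound orally, then capsaicin. In vivo on-target activity was scored as percent inhibition of the capsaicin-evoked flinching response.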

[5] = Drug level in blood of Sprague-Dawley rat with capsaicin-induced flinching at 10 mg/kg, po administered 1 hr before capsaicin challenge; type: ADME, organism-based; design: dose 10 mg/kg, route oral; conditions: read-out: Drug uptake
Rattus norvegicus [6] = test: Inhibition of capsaicin-induced flinching in Sprague-Dawley rat at 3 mg/kg, po administered 1 hr before capsaicin challenge; type: functional; method in brief: as §2
[7] = Drug level in blood of Sprague-Dawley rat with capsaicin-induced flinching at 3 mg/kg, po administered 1 hr before capsaicin challenge; type: ADME, organism-based; design: dose 3 mg/kg, route oral; conditions: read-out: Drug uptake
Rattus norvegicus [8] = test: Toxicity assessed as increase in body core temperature in Sprague-Dawley rat at 10 mg/kg, po by radiotelemetry relative to control; type: organism-based; design: dose 10 mg/kg, route oral; conditions: in vivo
Blood [9] = test: Drug level in blood of Sprague-Dawley rat telemetry model at 10 mg/kg, po; type: ADME, organism-based; design: dose 10 mg/kg, route oral; conditions: in vivo
Rattus norvegicus [10] = test: Inhibition of capsaicin-induced flinching in Sprague-Dawley rat at 1 mg/kg, po administered 1 hr before capsaicin challenge; type: functional; method in brief: as §2
[11] = Drug level in blood of Sprague-Dawley rat with capsaicin-induced flinching at 1 mg/kg, po administered 1 hr before capsaicin challenge; type: ADME, organism-based; design: dose 1 mg/kg, route oral; conditions: read-out: Drug uptake
Rattus norvegicus [12] = test: Toxicity assessed as increase in body core temperature in Sprague-Dawley rat at 3 mg/kg, po by radiotelemetry relative to control; type: organism-based; design: dose 3 mg/kg, route oral; conditions: in vivo
Blood [13] = test: Drug level in blood of Sprague-Dawley rat telemetry model at 3 mg/kg, po; type: ADME, organism-based; design: dose 3 mg/kg, route oral; conditions: in vivo
Rattus norvegicus [14] = test: Inhibition of capsaicin-induced flinching in Sprague-Dawley rat at 0.3 mg/kg, po administered 1 hr before capsaicin challenge; type: functional; method in brief: as §2
[15] = Drug level in blood of Sprague-Dawley rat with capsaicin-induced flinching at 0.3 mg/kg, po administered 1 hr before capsaicin challenge; type: ADME, organism-based; design: dose 0.3 mg/kg, route oral; conditions: read-out: Drug uptake
Rattus norvegicus [16] = test: Toxicity assessed as increase in body core temperature in Sprague-Dawley rat at 1 mg/kg, po by radiotelemetry relative to control; type: organism-based; design: dose 1 mg/kg, route oral; conditions: in vivo
Blood [17] = test: Drug level in blood of Sprague-Dawley rat telemetry model at 1 mg/kg, po; type: ADME, organism-based; design: dose 1 mg/kg, route oral; conditions: in vivo
[18] = target: T2, Transient receptor potential cation channel subfamily V member 1 (Homo sapiens, UniProt Q8NER1); test: Antagonist activity at human TRPV1 assessed as inhibition of capsaicin-induced calcium influx; type: functional
T2 sequence (Q8NER1 whole entry): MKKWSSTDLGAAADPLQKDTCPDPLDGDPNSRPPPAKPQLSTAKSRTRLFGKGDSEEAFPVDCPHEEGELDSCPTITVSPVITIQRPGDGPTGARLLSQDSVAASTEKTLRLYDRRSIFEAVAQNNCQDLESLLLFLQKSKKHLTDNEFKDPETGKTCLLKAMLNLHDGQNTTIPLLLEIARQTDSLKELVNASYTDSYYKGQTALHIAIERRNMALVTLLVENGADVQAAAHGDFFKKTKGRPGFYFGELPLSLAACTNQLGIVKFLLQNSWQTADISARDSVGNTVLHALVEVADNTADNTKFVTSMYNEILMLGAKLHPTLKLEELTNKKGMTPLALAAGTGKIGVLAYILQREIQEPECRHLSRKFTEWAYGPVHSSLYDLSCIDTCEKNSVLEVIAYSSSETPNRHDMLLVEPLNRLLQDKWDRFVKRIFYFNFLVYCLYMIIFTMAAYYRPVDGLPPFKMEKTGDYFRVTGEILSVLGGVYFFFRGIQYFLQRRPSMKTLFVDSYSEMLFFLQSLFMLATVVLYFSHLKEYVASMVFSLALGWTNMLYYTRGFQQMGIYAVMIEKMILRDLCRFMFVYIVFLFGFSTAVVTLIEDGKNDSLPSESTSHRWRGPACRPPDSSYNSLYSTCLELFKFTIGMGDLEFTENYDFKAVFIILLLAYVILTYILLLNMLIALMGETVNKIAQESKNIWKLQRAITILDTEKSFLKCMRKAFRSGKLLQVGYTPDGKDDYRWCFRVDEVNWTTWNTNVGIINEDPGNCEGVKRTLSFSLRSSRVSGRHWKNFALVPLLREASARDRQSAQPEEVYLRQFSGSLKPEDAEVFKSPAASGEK

[19] = target: T2, Transient receptor potential cation channel subfamily V member 1; test: Antagonist activity at human TRPV1 assessed as inhibition of low pH-induced calcium influx; type: functional
Rattus norvegicus [20] = test: Inhibition of capsaicin-induced flinching in po dosed rat; type: functional, organism-based; method in brief: as §2
Rattus norvegicus [21] = test: Toxicity assessed as increase in body temperature in Sprague-Dawley rat at 0.1 to 3 mg/kg, po after 60 mins; type: organism-based; design: dose 0.1-3 mg/kg, route oral; conditions: in vivo, 1 h
Method in brief: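 Rodents were dosed orally at 0.1–3 mg/kg. Body temperature was recorded 60 min after drug administration and compared across doses.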

Compound | Kp [1] | IC50 [2] | IC50 [3] | further results
Nc1nc2c(Oc3cc(-c4ccc(C(F)(F)F)cc4)ncn3)cccc2[nH]c1=O | 0.4 | – | – | –
CC(=O)Nc1nc2c(Oc3cc(-c4ccc(C(F)(F)F)cc4)nc(N)n3)cccc2s1 | 0.44 | – | – | –
CC(C)CN1CCCCC1CNc1nc(C(F)(F)F)ccc1-c1cc(Oc2cccc3[nH]c(=O)c(N)nc23)ncn1 (configuration not stated) | 0.25 | 0.9 nM | 1.7 nM | –
Nc1nc2c(Oc3cc(-c4ccc(C(F)(F)F)cc4NC(=O)c4ccccn4)ncn3)cccc2[nH]c1=O | 0.21 | 0.7 nM | 0.7 nM | –
CC(=O)Nc1nc2c(Oc3cc(-c4ccc(C(F)(F)F)cc4NC(=O)NC(C)(C)C)ncn3)cccc2s1 | 0.19 | 2.4 nM | 6 nM | –
CC(C)(C)NC(=O)Nc1cc(C(F)(F)F)ccc1-c1cc(Oc2cccc3[nH]c(=O)c(N)nc23)ncn1 | 0.04 | 4.1 nM | 5.2 nM | inhibition in vivo at 10 mg/kg (Rattus norvegicus [4]): 43%; concentration at 1 h [5]: 0.196 µg/mL
Nc1nc2c(Oc3cc(-c4ccc(C(F)(F)F)cc4NC(=O)c4ccncc4)ncn3)cccc2[nH]c1=O | 0.07 | 3.3 nM | 2.1 nM | inhibition in vivo at 10 mg/kg (Rattus norvegicus [4]): 50%; concentration at 1 h [5]: 0.00082 µg/mL
COC[C@H](C)Nc1nc(Oc2cccc3[nH]c(=O)c(N)nc23)cc(-c2ccc(C(F)(F)F)nc2N)n1 | 0.04 | 4.4 nM | 6.4 nM | inhibition in vivo at 10 mg/kg (Rattus norvegicus [4]): 23%; concentration at 1 h [5]: 0.00548 µg/mL
Nc1nc(C(F)(F)F)ccc1-c1cc(Oc2cccc3[nH]c(=O)c(N)nc23)ncn1 | 0.11 | 0.8 nM | 2.7 nM | inhibition in vivo at 3 mg/kg (Rattus norvegicus [6]): 100%; concentration at 1 h [7]: 0.252 µg/mL; Activity (Rattus norvegicus [8]): 1.1 °C; Drug uptake (Blood [9]): 1129.62 ng/mL
COCCNc1nc(C(F)(F)F)ccc1-c1cc(Oc2cccc3[nH]c(=O)c(N)nc23)ncn1 | 0.04 | 0.7 nM | 1.3 nM | inhibition in vivo at 1 mg/kg (Rattus norvegicus [10]): 100%; concentration at 1 h [11]: 0.019 µg/mL; Activity (Rattus norvegicus [12]): 0.6 °C; Drug uptake (Blood [13]): 25.35 ng/mL
Nc1nc2c(Oc3cc(-c4ccc(C(F)(F)F)nc4N[C@@H]4CCOC4)ncn3)cccc2[nH]c1=O | 0.09 | 1.1 nM | 0.8 nM | inhibition in vivo at 3 mg/kg (Rattus norvegicus [6]): 30%; concentration at 1 h [7]: 0.0328 µg/mL
COC[C@H](C)Nc1nc(Oc2cccc3[nH]c(=O)c(N)nc23)cc(-c2ccc(C(F)(F)F)cc2N)n1 | 0.07 | 3.8 nM | 2.7 nM | inhibition in vivo at 10 mg/kg (Rattus norvegicus [4]): 95%; concentration at 1 h [5]: 0.342 µg/mL; Activity (Rattus norvegicus [8]): 1.2 °C; Drug uptake (Blood [9]): 289.24 ng/mL
Nc1nc(Oc2cccc3[nH]c(=O)c(N)nc23)cc(-c2ccc(C(F)(F)F)cc2)n1 | 0.07 | 3.7 nM | 2.6 nM | –
COC[C@@H](C)Nc1nc(Oc2cccc3[nH]c(=O)c(N)nc23)cc(-c2ccc(C(F)(F)F)cc2)n1 | 0.15 | 0.3 nM | 0.3 nM | –
COCCNc1nc(Oc2cccc3[nH]c(=O)c(N)nc23)cc(-c2ccc(C(F)(F)F)cc2)n1 | 0.05 | 0.6 nM | 0.8 nM | inhibition in vivo at 1 mg/kg (Rattus norvegicus [10]): 100%; inhibition in vivo at 0.3 mg/kg (Rattus norvegicus [14]): 93%; concentration at 1 h [15]: 0.0249 µg/mL; Activity (Rattus norvegicus [16]): 0.7 °C; Drug uptake (Blood [17]): 100.29 ng/mL
CC(O)CCNc1nc(Oc2cccc3[nH]c(=O)c(N)nc23)cc(-c2ccc(C(F)(F)F)cc2)n1 (configuration not stated) | 0.03 | 16.1 nM | 8.7 nM | inhibition in vivo at 10 mg/kg (Rattus norvegicus [4]): 72%; concentration at 1 h [5]: 0.494 µg/mL
CC(Nc1nc(Oc2cccc3[nH]c(=O)c(N)nc23)cc(-c2ccc(C(F)(F)F)cc2)n1)c1ccccn1 (configuration not stated) | 0.04 | 2.8 nM | 5.7 nM | inhibition in vivo at 10 mg/kg (Rattus norvegicus [4]): 94%; concentration at 1 h [5]: 0.267 µg/mL; Activity (Rattus norvegicus [8]): 0.5 °C; Drug uptake (Blood [9]): 241.9 ng/mL
COC[C@H](C)Nc1nc(Oc2cccc3[nH]c(=O)c(N)nc23)cc(-c2ccc(C(F)(F)F)cc2)n1 | 0.19 | 0.8 nM | 1 nM | –
CC(=O)Nc1nc2c(Oc3cc(-c4ccc(C(F)(F)F)cc4N)ncn3)cccc2s1 | 0.93 | 15.9 nM | 3.6 nM | –
CC(C)(C)CN1CCCCC1CNc1nc(Oc2cccc3[nH]c(=O)c(N)nc23)cc(-c2ccc(C(F)(F)F)cc2)n1 (configuration not stated) | 0.24 | 2 nM | 2.1 nM | –
Nc1nc2c(Oc3cc(-c4ccc(C(F)(F)F)nc4NCCN4CCOCC4)ncn3)cccc2[nH]c1=O | 0.04 | 2.2 nM | 18.8 nM | inhibition in vivo at 3 mg/kg (Rattus norvegicus [6]): 60%; concentration at 1 h [7]: 0.0671 µg/mL
COCCNc1nc(Oc2cccc3[nH]c(=O)c(N)nc23)cc(-c2ccc(C(F)(F)F)cc2N)n1 | 0.1 | 4.3 nM | 5.9 nM | inhibition in vivo at 10 mg/kg (Rattus norvegicus [4]): 71%; concentration at 1 h [5]: 0.298 µg/mL
Nc1cc(C(F)(F)F)ccc1-c1cc(Oc2cccc3[nH]c(=O)c(N)nc23)ncn1 | 0.23 | 1.5 nM | 3.9 nM | –
Nc1nc(Oc2cccc3[nH]c(=O)c(N)nc23)cc(-c2ccc(C(F)(F)F)cc2N)n1 | 0.04 | 34.5 nM | 61.9 nM | –
CC(=O)Nc1nc2c(Oc3cc(-c4ccc(C(F)(F)F)cc4)ncn3)cccc2s1 [AMG-517] | – | – | – | IC50 [18]: 0.8 nM; IC50 [19]: 0.6 nM; EC50 (Rattus norvegicus [20]): 0.33 mg/kg; Activity (Rattus norvegicus [21]): Active
